From PubChem BioAssay
ABCG2 block – human ABCG2 inhibition, ABCB1 as counter-screen; IgMXP3 cells, JC-1 efflux, flow cytometry; hit rate 0.1% among 190,000; AID 1325; inhibition, % at 6.6 µM; Q9UNQ0;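 active = inhibition above 80%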
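Test system: IgMXP3 (ABCG2) plus far-red-tagged CCRF-Adr (ABCB1) cells / Amount: 3 million cells/mL in well / Reagent: JC-1 transporter substrate / Timing: 10 min compound exposure, 25 °C / Signal: flow cytometry, 530 nm JC-1 signal / Read-out: percent efflux inhibition, scaled nicardipine 100% to DMSO 0% / Benchmarks: nicardipine as high control, DMSO as low control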
PMI act satM6P – increases human PMI activity with near-saturating mannose 6-phosphate | P34949 | AID 1216 | hit rate 0.34% among 190,000 | coupled PMI enzyme assay, resazurin fluorescence, 20 min; active compounds read high; 1 = untreated enzyme, 0 = substrate-free blank | activation factor at 20 µM;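 active = activation factor of 2 or more at 20 µM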
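Material: human phosphomannose isomerase with PGI, G6PDH, diaphorase coupling enzymes. Quantity: 15 ng/mL PMI. Medium: HEPES pH 7.4 buffer with MgCl2 and Tween-20. Reagent: Near-saturating mannose-6-phosphate, 1.0 mM. Compound: 20 µM single dose. Times: enzyme reaction with compound 20 min at room temperature. Detection: resorufin fluorescence at Ex 544/Em 590 nm.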
PMI activator – phosphomannose isomerase (human) activation; purified human PMI, coupled resazurin fluorescence, 20 min; active compounds read high; 1 = vehicle control, 0 substrate-free wells; P34949; activation factor at 20 µM; hit rate 0.005% among 190,000;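 active = activation factor of 2 or more at 20 µM, relative to plate controls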
ABCB1 block – human ABCB1 inhibition, ABCG2 as counter-screen; P08183; CCRF-Adr cells, JC-1 efflux, flow cytometry; inhibition, % at 6.6 µM; hit rate 0.067% among 190,000; AID 1326; in the data active = inhibition above about 40%;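 also: higher value means more JC-1 retained so stronger ABCB1 efflux block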
ROMK mod – modulates human ROMK potassium channel activity; P48048; Tet-inducible ROMK, thallium flux fluorescence; actives lie on both sides; B-score at 10 µM; hit rate 2% among 130,000;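 active = signal ratio slope over the read window, or its plate-corrected B-score, at least 3 SD from the plate mean, either direction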;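 also: B-score of the F/F0 ratio slope over 7 to 12 s after thallium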
KCC2 mod – modulates chloride dependent transport by human KCC2; Q9H2X9; KCC2 cells, thallium flux FluoZin-2 fluorescence; B-score of Tl+ flux slope (higher = more flux/activation; lower = inhibition) at 10 µM; hit rate 2.2% among 190,000; AID 1456;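 active = thallium flux slope and its plate-corrected score both differing from the plate sample mean at a set confidence after two filtering rounds, in either direction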;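 also: slope of fluorescence scaled to starting intensity during 10 to 20 s after thallium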
ROMK hit retest – confirmation of human ROMK potassium channel modulators; ROMK thallium flux, fluorescence ratio; active compounds read low; normalized thallium flux (F/F0 slope) at 10 µM; shares compounds with ROMK mod; hit rate 54% among 3,000;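 active = Flux at 10 µM at least 3 SD below or above vehicle control mean in one or both replicates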
A number is an active result. Only some compounds are listed: those with a hit (about 3.3% of all), similar ones and a draw of the others.

`CC(C)(C)N1CC2(c3ccccc3)CN(C(C)(C)C)CC(c3ccccc3)(C1)C2=O` gave ABCG2 block inactive, PMI act satM6P inactive, PMI activator inactive, ABCB1 block inactive, ROMK mod 3, KCC2 mod inactive and ROMK hit retest inactive.
For CCNC(=O)CC1C(=O)N(C)C(=S)N1NC(=O)c1ccc(Cl)cc1 (configuration not stated) the results were ABCG2 block inactive, PMI act satM6P inactive, PMI activator inactive, ABCB1 block inactive, KCC2 mod inactive and ROMK hit retest inactive.
c1ccc(-c2nc(NCCCn3ccnc3)c3ccccc3n2)cc1 was read as ABCG2 block inactive, PMI act satM6P inactive, PMI activator inactive, ABCB1 block inactive, ROMK mod -3.6, KCC2 mod inactive and ROMK hit retest 0.06.
COC(=O)Cc1c(C)c2ccc(OCC(C)=O)c(C)c2oc1=O was read as ABCG2 block inactive, PMI act satM6P inactive, PMI activator inactive, ABCB1 block inactive and KCC2 mod inactive.
Screening Cc1ccc(-c2nc(CS(=O)CC(=O)NCCC(C)C)c(C)o2)cc1 (configuration not stated) returned ABCG2 block inactive, PMI act satM6P inactive, PMI activator inactive and ABCB1 block inactive.
For Cc1ccc(NS(=O)(=O)c2ccc(Br)s2)cc1S(=O)(=O)N1CCOCC1 the results were ABCG2 block inactive, PMI act satM6P inactive, PMI activator inactive, ABCB1 block inactive, ROMK mod inactive and KCC2 mod inactive.
Screening CC(C)C(c1nnnn1Cc1ccco1)N1CCN(C2CCCC2)CC1 (configuration not stated) returned ABCG2 block inactive, PMI act satM6P inactive, PMI activator inactive, ABCB1 block inactive and ROMK mod inactive.
For Cc1ccc(/C(O)=C/c2nc3cc(C)ccc3oc2=O)cc1 the results were ROMK mod -2.4, KCC2 mod inactive and ROMK hit retest 0.048.
Screening C=CC[n+]1c(-c2ccc(Cl)cc2Cl)csc1Nc1ccc(NC(C)=O)cc1 returned ABCG2 block inactive, PMI act satM6P inactive, PMI activator inactive, ABCB1 block inactive, ROMK mod 2.54, KCC2 mod inactive and ROMK hit retest inactive.
Screening CCOC(=O)c1ccc(NC(=O)CN(Cc2ccc(Cl)cc2)S(C)(=O)=O)cc1 returned ABCG2 block inactive, PMI act satM6P inactive, PMI activator inactive, ABCB1 block inactive and ROMK mod inactive.
For Cn1ccnc1/C(=N\NC(=O)c1ccccc1)c1cccc([N+](=O)[O-])c1 the results were ABCG2 block inactive, PMI act satM6P inactive, PMI activator inactive, ABCB1 block inactive, ROMK mod inactive and KCC2 mod inactive.
For COc1ccc(S(=O)(=O)N2CCC(C(=O)NCc3ccccc3)CC2)cc1OC the results were ABCG2 block inactive, PMI act satM6P inactive, PMI activator inactive, ABCB1 block inactive, ROMK mod inactive and KCC2 mod inactive.
`Cc1ccc(S(=O)(=O)N2CCC(C(=O)N3Cc4ccccc4C3)CC2)cc1` gave ABCG2 block inactive, PMI act satM6P inactive, PMI activator inactive, ABCB1 block inactive and KCC2 mod inactive.
`COc1ccc(-c2ccnc(-c3ccc(O)cc3)n2)cc1` gave ABCG2 block inactive, PMI act satM6P inactive, PMI activator inactive, ABCB1 block inactive, ROMK mod 3.2, KCC2 mod inactive and ROMK hit retest inactive.
CN(C)c1ccc(N/C(N)=N/c2nc(C(F)(F)F)cc(C(F)(F)F)n2)cc1 was read as ABCG2 block inactive, PMI act satM6P inactive, PMI activator inactive, ABCB1 block inactive, ROMK mod inactive and KCC2 mod inactive.
`Cc1ccc2nc(NC(=O)C(NS(=O)(=O)c3cccc4nsnc34)C(C)C)sc2c1` (configuration not stated) gave ABCG2 block inactive, PMI act satM6P inactive, PMI activator inactive, ABCB1 block inactive, KCC2 mod inactive and ROMK hit retest 0.0621.
`CN1C(=O)/C(=C/C=C2\SCCN2C)SC1=S` gave ABCG2 block inactive, PMI act satM6P inactive, PMI activator inactive, ABCB1 block inactive, ROMK mod -3, KCC2 mod inactive and ROMK hit retest 0.057.
